{"source": "paper PMC2996727", "about": "(Biochemistry, 2009)", "target": "T1, YfcG (Escherichia coli, UniProt P77526)", "T1 sequence (P77526 1-215)": "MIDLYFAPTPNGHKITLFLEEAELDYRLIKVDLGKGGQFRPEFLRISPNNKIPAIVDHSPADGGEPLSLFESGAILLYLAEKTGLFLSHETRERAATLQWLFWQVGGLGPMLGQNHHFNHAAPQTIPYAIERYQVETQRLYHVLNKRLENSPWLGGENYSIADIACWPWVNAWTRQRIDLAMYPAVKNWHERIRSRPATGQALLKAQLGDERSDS", "assay": "intrinsic fluorescence titration", "format": "binding", "outline": "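Purified enzyme titrated with thiol and disulfide ligands at 25 °C, monitoring the protein's intrinsic fluorescence; dissociation constants derived from the titration.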"}
{"smiles": "N[C@@H](CCC(=O)N[C@@H](CS(=O)(=O)O)C(=O)NCC(=O)O)C(=O)O", "note": "[GSO3^−]", "values": [{"measurement": "Kd", "value": "23 ± 5", "unit": "µM"}]}
